CFTR F508del cor: CFTR F508del correction in bronchial cells | CFBE cells, YFP halide quenching; stimulated with forskolin plus potentiator P3; % fluorescence drop versus neutral controls | activity (quench increase), % at 7.58 µM | hit rate 0.36% among 350,000 | AID 720511;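 active = mean added fluorescence quench of at least 8% versus neutral control, with both replicates also reaching 8%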;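 note: cells transiently co-express mutant CFTR-F508del with the halide-sensitive YFP; corrector assay measuring rescue of mutant channel to the surface after 24 h compound exposure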
E-selectin induc: E-selectin induction on HUVECs. activation, % at 7.58 µM. AID 686992. hit rate 0.37% among 260,000. P16581. HUVEC E-selectin immunofluorescence imaging; normalized: neutral wells 0, TNF-alpha wells 100;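 active = mean E-selectin-positive cell signal at least 10% of the positive control, reached in at least 60% of replicates, without over 20% cell loss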
Target sequence (P16581 whole entry, looked up): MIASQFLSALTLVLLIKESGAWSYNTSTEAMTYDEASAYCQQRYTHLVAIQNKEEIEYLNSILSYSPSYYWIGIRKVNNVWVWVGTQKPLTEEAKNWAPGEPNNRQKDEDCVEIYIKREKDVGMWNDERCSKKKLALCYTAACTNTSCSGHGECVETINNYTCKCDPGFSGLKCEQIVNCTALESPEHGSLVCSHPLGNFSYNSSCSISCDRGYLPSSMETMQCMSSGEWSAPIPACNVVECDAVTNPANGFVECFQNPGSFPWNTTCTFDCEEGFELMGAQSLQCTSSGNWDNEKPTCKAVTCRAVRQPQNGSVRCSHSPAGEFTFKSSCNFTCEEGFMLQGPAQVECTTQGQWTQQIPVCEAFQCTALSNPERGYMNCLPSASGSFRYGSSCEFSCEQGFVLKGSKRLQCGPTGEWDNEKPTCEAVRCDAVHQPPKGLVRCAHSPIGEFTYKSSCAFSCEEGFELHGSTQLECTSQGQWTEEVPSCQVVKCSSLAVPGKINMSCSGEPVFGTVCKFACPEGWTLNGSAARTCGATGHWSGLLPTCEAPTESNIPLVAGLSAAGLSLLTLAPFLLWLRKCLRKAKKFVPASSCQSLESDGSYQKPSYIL
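Read-out: % PE-positive cells | Test system: HUVEC | Doses: One compound dose added by pin transfer | Buffer or medium: EGM-2 over gelatin coat | Signal: Immunofluorescence imaging | Benchmarks: TNF-alpha, DMSO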
FGF22 binding: FGF22 (human) thermal shift binding; recombinant FGF22 thermal shift, SYPRO orange fluorescence; percent of sucrose octasulfate shift, DMSO zero; activity (Tm shift, normalised), % at 9.99 µM; hit rate 1.5% among 340,000;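 active = mean Tm shift, scaled 0 neutral to 100 positive control, at about 1.3% or above, every replicate too, limit read from the data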
ERAP1 HTS inh: inhibitors of human ERAP1 aminopeptidase | Q9NZ08 | recombinant ERAP1, Leu-AMC fluorescence, 60 min | inhibition, % at 10.7 µM | hit rate 0.15% among 340,000 | AID 652197;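 active = mean replicate inhibition of at least 30%, or all replicates individually reaching that 30% level; inactive = mean below 30% and not every replicate reaching it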
DENV2 CPE: protects cells from dengue virus 2 cytopathic effect | AID 651640 | CPE inhibition, % at 9.99 µM | DENV2-infected cells, cytopathic effect rescue, plate reader | hit rate 1.7% among 350,000; in the data active = CPE inhibition above about 20%, passing the limit was not always enough; tested in BHK-21 cells
A number is an active result. This is a sample that favours compounds with a hit; in the whole collection about 3.7% have one here.

`C[C@H]1CN([C@@H](C)CO)C(=O)c2cc(NC(=O)Cn3cnnn3)ccc2O[C@@H]1CN(C)S(=O)(=O)c1ccccc1` gave CFTR F508del cor inactive, E-selectin induc inactive, FGF22 binding inactive, ERAP1 HTS inh inactive and DENV2 CPE inactive.
`C[C@@H]1CCCCO[C@H](CN(C)S(=O)(=O)c2ccc(Cl)cc2)[C@H](C)CN([C@@H](C)CO)C(=O)c2cc(NC(=O)C3CCCCC3)ccc2O1` gave CFTR F508del cor inactive, E-selectin induc inactive, ERAP1 HTS inh inactive and DENV2 CPE inconclusive.
`COc1ccc2c3c([nH]c2c1)[C@H](CO)N(C(=O)C1CCCC1)CC31CCN(Cc2nccs2)CC1` gave CFTR F508del cor inactive, E-selectin induc inactive, FGF22 binding inactive, ERAP1 HTS inh inactive and DENV2 CPE inactive.
C[C@H]1CN([C@@H](C)CO)C(=O)Cc2cc(NC(=O)Nc3ccc4c(c3)OCO4)ccc2O[C@@H]1CN(C)S(C)(=O)=O was read as CFTR F508del cor inactive, E-selectin induc inactive, ERAP1 HTS inh inactive and DENV2 CPE 26.
Screening C[C@@H]1CN([C@H](C)CO)C(=O)c2cc(NC(=O)C3CC3)ccc2O[C@@H]1CN(C)Cc1ccc(-c2ccccc2)cc1 returned CFTR F508del cor inactive, E-selectin induc inactive, FGF22 binding inactive, ERAP1 HTS inh inactive and DENV2 CPE inactive.
Screening Cc1cc(Cl)ccc1OCC(=O)NCC(=O)N/N=C/c1ccco1 returned CFTR F508del cor inactive, FGF22 binding 43.3, ERAP1 HTS inh inactive and DENV2 CPE inactive.
COc1ccc(NC(=O)c2cc(-c3ccco3)on2)c(OC)c1 was read as CFTR F508del cor inactive, E-selectin induc inactive, FGF22 binding inactive, ERAP1 HTS inh inactive and DENV2 CPE inactive.
For CCS(=O)(=O)N1CC2(C1)[C@@H](c1ccccc1)[C@@H](CO)N2CC1CCCC1 the results were CFTR F508del cor inactive, E-selectin induc inactive, FGF22 binding inactive, ERAP1 HTS inh inactive and DENV2 CPE inactive.
CC(C)(C)c1ccc(OCCC(=O)OCC(=O)NC2CC2)cc1 was read as CFTR F508del cor inactive, FGF22 binding inactive, ERAP1 HTS inh inactive and DENV2 CPE inactive.
For COc1ccc(OCCN2C(=O)NC3(CCc4ccccc4C3)C2=O)cc1 (configuration not stated) the results were CFTR F508del cor inactive, FGF22 binding 44 and ERAP1 HTS inh inactive.
`CN(C)C(=O)C[C@@H]1CC[C@H]2[C@@H](COC[C@H](O)CN2Cc2nccs2)O1` gave CFTR F508del cor inactive, E-selectin induc inactive, FGF22 binding inactive, ERAP1 HTS inh inactive and DENV2 CPE inactive.
Screening Cc1cccc(C)c1NC(=O)C(C)n1c(-c2ccc(=O)[nH]c2)nc2ccccc21 (configuration not stated) returned CFTR F508del cor inactive, E-selectin induc inactive, FGF22 binding inactive, ERAP1 HTS inh inactive and DENV2 CPE 21.
Screening C[C@@H]1CN([C@H](C)CO)C(=O)Cc2cc(NC(=O)Cn3cnnn3)ccc2O[C@@H]1CN(C)Cc1ccc(C(=O)O)cc1 returned CFTR F508del cor inactive, E-selectin induc inactive, FGF22 binding inactive, ERAP1 HTS inh inactive and DENV2 CPE inactive.
CN(C)CC(=O)N1[C@H](CO)[C@@H](c2ccccc2)C12CN(C(=O)c1cccc(F)c1)C2 was read as CFTR F508del cor inactive, E-selectin induc inactive, FGF22 binding inactive, ERAP1 HTS inh inactive and DENV2 CPE inactive.
COc1ccc(S(=O)(=O)Nc2ccc3c(c2)C(=O)N([C@H](C)CO)C[C@H](C)[C@H](CN(C)S(C)(=O)=O)OCCCC[C@@H](C)O3)cc1 was read as CFTR F508del cor inactive, E-selectin induc inactive, FGF22 binding inactive, ERAP1 HTS inh inactive and DENV2 CPE 20.3.
`N#C[C@H]1[C@@H](c2ccc(C3=CCCCC3)cc2)[C@@H](CO)N1S(=O)(=O)c1cccc(F)c1` gave CFTR F508del cor inactive, E-selectin induc inactive, FGF22 binding inactive, ERAP1 HTS inh inactive and DENV2 CPE 92.
Cc1ccccc1C1NC(=S)NC2=C1C(=O)CC(C)(C)C2 (configuration not stated) was read as CFTR F508del cor inactive, E-selectin induc inactive, FGF22 binding 43, ERAP1 HTS inh inactive and DENV2 CPE inactive.
Screening O=C(NCc1ccccc1F)[C@@H]1[C@@H](CO)[C@@H]2Cn3c(cccc3=O)[C@@H]2N1C(=O)CC1CC1 returned CFTR F508del cor inactive, E-selectin induc inactive, FGF22 binding inactive, ERAP1 HTS inh inactive and DENV2 CPE inactive.
For O=C(NCc1ccccc1)NC(O)C(Cl)(Cl)Cl (configuration not stated) the results were CFTR F508del cor inactive, E-selectin induc inactive, FGF22 binding 43.8, ERAP1 HTS inh inactive and DENV2 CPE inactive.
`COc1ccc(S(=O)(=O)Nc2ccc3c(c2)CC(=O)N([C@@H](C)CO)C[C@@H](C)[C@H](CN(C)C(=O)NC(C)C)O3)cc1` gave CFTR F508del cor inactive, E-selectin induc inactive, FGF22 binding inactive, ERAP1 HTS inh inactive and DENV2 CPE 35.4.
Screening Cc1noc(C)c1S(=O)(=O)N(C)C[C@H]1Oc2ccc(NC(=O)CCCCCC(=O)Nc3ccccc3N)cc2CC(=O)N([C@@H](C)CO)C[C@H]1C returned CFTR F508del cor inactive, E-selectin induc inactive, FGF22 binding inactive, ERAP1 HTS inh inactive and DENV2 CPE inactive.
COc1ccccc1C(=O)Nc1ccc2c(c1)C(=O)N(C)[C@@H]1CC[C@@H](CC(=O)NCCc3ccncc3)O[C@@H]1CO2 was read as E-selectin induc inactive, FGF22 binding inactive and DENV2 CPE inactive.
`COc1ccc(NC(=O)Nc2ccc3c(c2)C(=O)N([C@H](C)CO)C[C@@H](C)[C@H](CN(C)C(=O)Cc2ccccc2)OCCCC[C@@H](C)O3)cc1` gave CFTR F508del cor inactive, E-selectin induc inactive, FGF22 binding inactive, ERAP1 HTS inh inactive and DENV2 CPE 30.
COc1ccc(C(=O)OCc2c(-c3cccc(OC)c3)ncc3ccccc23)cc1 was read as CFTR F508del cor inactive, E-selectin induc inactive, FGF22 binding inactive and DENV2 CPE 22.
Cc1c(NS(=O)(=O)c2cc(C(=O)Nc3ccc(F)cc3Cl)ccc2Cl)c(=O)n(-c2ccccc2)n1C was read as CFTR F508del cor inactive, E-selectin induc inactive, FGF22 binding inactive, ERAP1 HTS inh inactive and DENV2 CPE inactive.
For C/C(Cn1ncc(N2CCOCC2)c(Cl)c1=O)=N\O the results were CFTR F508del cor inactive, E-selectin induc inactive, FGF22 binding inactive, ERAP1 HTS inh inactive and DENV2 CPE 28.6.
Screening COc1ccc2c3c([nH]c2c1)[C@@H](CO)N(Cc1ccncc1)CC31CN(C(=O)Cc2ccncc2)C1 returned CFTR F508del cor inactive, E-selectin induc inactive, FGF22 binding inactive, ERAP1 HTS inh inactive and DENV2 CPE inconclusive.
Screening CCCNC(=O)N(C)C[C@@H]1Oc2cc(C3=CCCCC3)ccc2S(=O)(=O)N([C@H](C)CO)C[C@H]1C returned CFTR F508del cor inactive, E-selectin induc inactive, FGF22 binding inactive, ERAP1 HTS inh inactive and DENV2 CPE 47.
CN(C)C(=O)c1ccc(-c2ccc(C3[C@H]4CNC[C@@H]3N4C(=O)NC3CCCC3)cc2)cc1 (some centres not stated) was read as CFTR F508del cor inactive, E-selectin induc inactive, ERAP1 HTS inh inactive and DENV2 CPE 72.
For Cc1cc(C(=O)CCl)c(C)n1Cc1ccco1 the results were CFTR F508del cor inactive, E-selectin induc inactive, FGF22 binding 43, ERAP1 HTS inh inactive and DENV2 CPE inactive.

Screens deposited in PubChem by Broad Institute.
